Data set [1] relates to Candida albicans. As to the kind of experiment: Antifungal activity against Candida albicans after 24 hrs by broth microdilution assay. The format is functional. In outline: (§1)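 Broth microdilution in YNB supplemented with 0.5% glucose and 100 mM ammonium sulfate, with compounds serially diluted from DMSO solutions. Inoculum came from single colonies of 48 h plates suspended in water, adjusted by 530 nm turbidity to 1 × 10^6 to 5 × 10^6 CFU/mL, then diluted to about 10^4 CFU/mL. Incubated at 35 °C with visual readings at 24, 48 and 72 h. MIC50/90 is the concentration giving 50%/90% growth inhibition; MIC50 is the mean of three measurements.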
Background: Broth dilution looks for growth in wells or tubes with falling amounts of substance.

Data set [2] can be described thus: Inhibition of Candida albicans acetohydroxyacid synthase catalytic domain expressed in Escherichia coli by colorimetric method. The method in brief: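 Catalytic subunit, His6-tagged, expressed in E. coli Rosetta and purified on Ni affinity resin with FAD present. Single-point colorimetric assay in 250 mM potassium phosphate pH 6.4 with 50 mM pyruvate, 10 mM MgCl2, 1 mM ThDP and 10 μM FAD, 30 °C for 30 min. Acid decarboxylation to acetoin, creatine/α-naphthol colour read at A525. Duplicates at 10–12 inhibitor levels, Ki from nonlinear fit, tight-binding equation where needed.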

The subject of data set [3] is Candida albicans. As to the kind of experiment: Antifungal activity against Candida albicans after 72 hrs by broth microdilution method. The format is functional.
Data set [4] concerns Saccharomyces cerevisiae. As to the kind of experiment: Antifungal activity against Saccharomyces cerevisiae after 72 hrs by broth microdilution assay. Type of data set: functional. In outline: as §1
In data set [5] the test system is Candida albicans. The data set is described as follows: Antifungal activity against Candida albicans after 72 hrs by disk diffusion method. The format is functional. In outline:
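Screened by disk diffusion: 10 μL of compound in DMSO applied to a disk on plates inoculated with yeast. Plates were incubated at 35 °C, and inhibition-zone diameters were measured at 24, 48 and 72 h against a DMSO control disk.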
A general note: Agar diffusion results depend on both activity and mobility in agar.

Data set [6] can be described thus: Toxicity in po dosed rat. Type of data set: organism-based. Conditions: in vivo.
A short description of data set [7]: Toxicity in id dosed rabbit. Conditions: in vivo. Type of data set: organism-based, Oryctolagus cuniculus.

29 compounds from ChEMBL document CHEMBL2311498, “Sulfonylureas have antifungal activity and are potent inhibitors of Candida albicans acetohydroxyacid synthase” (J Med Chem, 2013) can be followed below.

Converted amounts (≈) assume the structure as drawn. The source made the active and inactive calls. The calls are words filed in the database; no cut-off is given here.

In general, MIC50 refers to an inhibitory concentration at the 50% level, which refers to growth in some studies and to a panel of isolates in others. As a reminder, the Ki is the dissociation constant of the complex between target and ligand, obtained from inhibition or displacement. For orientation: MIC90 means an inhibitory concentration at the 90% level, which refers to growth in some studies and to a panel of isolates in others. The LD50 is the dose expected to kill half of the subjects tested. A high value points to lower toxicity.

With `OC(Cn1cncn1)(Cn1cncn1)c1ccc(F)cc1F` [FLUCONAZOLE], the MIC50 in data set [1] is 0.93 µg/mL (≈ 3.04 µM).
Take `COc1cc(I)nc(NC(=O)NS(=O)(=O)c2ccccc2C(=O)OCCCl)n1`: in data set [2] (read-out: Ki), the Ki came to 13.3 nM. In addition, in data set [3], the MIC50 stood at 4 µM (≈ 2.16 µg/mL) and the MIC90 is 12.7 µM (≈ 6.87 µg/mL).
Take `COc1cc(Cl)nc(NC(=O)NS(=O)(=O)c2ccccc2C(=O)OCCI)n1`: in data set [2] (read-out: Ki), the inhibition constant (Ki) was determined as 1200 nM. For the same compound, in data set [3], the MIC50 is > 25 µM and the MIC90 was > 25 µM.
For `CCOC(=O)c1cnn(C)c1S(=O)(=O)NC(=O)Nc1nc(OC)cc(OC)n1` [PYRAZOSULFURON ETHYL], the MIC50 amounted to 41.7 µM (≈ 17.3 µg/mL) in data set [4] and 62 µM (≈ 25.7 µg/mL) in data set [3]. The inhibition constant Ki in data set [2] (read-out: Ki) stood at 66 nM.
Regarding `COc1cc(I)nc(NC(=O)NS(=O)(=O)c2ccccc2C(=O)OCCO)n1`, the inhibitory constant (Ki) in data set [2] (read-out: Ki) stood at 15 nM. Moreover, in data set [3], the MIC50 was > 25 µM and the MIC90 was > 25 µM.
For the compound `COc1cc(Cl)nc(NC(=O)NS(=O)(=O)c2ccccc2C(=O)OCCO)n1`, the Ki in data set [2] (read-out: Ki) is 65 nM. Also, in data set [3], the MIC50 was > 25 µM and the MIC90 was > 25 µM.
In the case of `COC(=O)c1ccccc1S(=O)(=O)NC(=O)Nc1nc(Br)cc(OC)n1`, the inhibitory constant (Ki) in data set [2] (read-out: Ki) is 3.8 nM. In data set [3], this compound came in with an MIC50 of 1 µM (≈ 0.445 µg/mL) and an MIC90 of 6.25 µM (≈ 2.78 µg/mL).
Consider `COC(=O)c1ccccc1S(=O)(=O)NC(=O)N(C)c1nc(C)nc(OC)n1` [TRIBENURON METHYL], for which the MIC50 entry in data set [4] and in data set [3] was “inactive” in each case. Also, in data set [2] (read-out: Ki), the inhibition constant (Ki) came to 1640 nM.
Compound `COC(=O)c1ccccc1S(=O)(=O)NC(=O)Nc1nc(C)cc(C)n1` [SULFOMETURON METHYL] displayed an MIC50 in data set [4] of 19.5 µM (≈ 7.11 µg/mL). Further, in data set [2] (read-out: Ki), the Ki was 634 nM. In addition, the MIC50 result in data set [3] was “inactive”.
For the compound `COc1cc(I)nc(NC(=O)NS(=O)(=O)c2ccccc2C(=O)OCCI)n1`, in data set [2] (read-out: Ki), the Ki amounted to 93 nM. In data set [3], the MIC50 worked out at 12 µM (≈ 7.59 µg/mL) and the MIC90 is 25 µM (≈ 15.8 µg/mL).
As for `COc1cc(Br)nc(NC(=O)NS(=O)(=O)c2ccccc2C(=O)OCCBr)n1`, the Ki in data set [2] (read-out: Ki) was found to be 65 nM. In addition, in data set [3], the MIC50 is > 25 µM and the MIC90 is > 25 µM.
As for `COc1cc(Br)nc(NC(=O)NS(=O)(=O)c2ccccc2C(=O)OCCI)n1`, the Ki in data set [2] (read-out: Ki) came out at 270 nM. In data set [3], the MIC50 is > 25 µM and the MIC90 was > 25 µM.
Regarding `CCOC(=O)c1ccccc1S(=O)(=O)NC(=O)Nc1nc(I)cc(OC)n1`, the Ki in data set [2] (read-out: Ki) came out at 3.8 nM. For the same compound, in data set [5], the “diameter of the inhibition zone (DIZ)” value was 35 mm. In data set [3], this compound yielded an MIC50 of 0.6 µM (≈ 0.304 µg/mL) and an MIC90 of 1.56 µM (≈ 0.79 µg/mL).
As to `CCOc1nc(NC)nc(NC(=O)NS(=O)(=O)c2ccccc2C(=O)OC)n1` [ETHAMETSULFURON METHYL], the MIC50 result in data set [4] and in data set [3] was “inactive” in each case. In data set [2] (read-out: Ki), the Ki was found to be 656 nM.
With `COc1cc(Br)nc(NC(=O)NS(=O)(=O)c2ccccc2C(=O)OCCCl)n1`, in data set [3], the MIC50 was 15 µM (≈ 7.41 µg/mL) and the MIC90 is > 25 µM.
As to `COc1nc(C)nc(NC(=O)NS(=O)(=O)c2ccccc2Cl)n1` [CHLORSULFURON], the MIC50 worked out at 117 µM (≈ 41.9 µg/mL) in data set [4] and 156 µM (≈ 55.8 µg/mL) in data set [3]. The inhibition constant Ki in data set [2] (read-out: Ki) was 434 nM.
As for `COC(=O)c1ccccc1S(=O)(=O)NC(=O)Nc1nc(I)cc(OC)n1`, the Ki in data set [2] (read-out: Ki) worked out at 3.9 nM. In data set [3], this compound yielded an MIC50 of 1 µM (≈ 0.492 µg/mL) and an MIC90 of 3.13 µM (≈ 1.54 µg/mL).
On to `COC(=O)c1ccccc1CS(=O)(=O)NC(=O)Nc1nc(OC)cc(OC)n1` [BENSULFURON METHYL], for which the MIC50 in data set [4] is 20.8 µM (≈ 8.54 µg/mL); in data set [3], 62 µM (≈ 25.4 µg/mL). In addition, in data set [2] (read-out: Ki), the Ki was found to be 31 nM.
As to `COC(=O)c1ccccc1S(=O)(=O)NC(=O)Nc1nc(Cl)cc(OC)n1`, in data set [2] (read-out: Ki), the inhibition constant (Ki) is 7.1 nM. In data set [3], this compound registered an MIC50 of 3 µM (≈ 1.2 µg/mL) and an MIC90 of 6.25 µM (≈ 2.51 µg/mL).
As for `CCOC(=O)c1ccccc1S(=O)(=O)NC(=O)Nc1nc(Br)cc(OC)n1`, the inhibition constant (Ki) in data set [2] (read-out: Ki) was found to be 4.1 nM. In data set [3], this compound yielded an MIC50 of 0.7 µM (≈ 0.321 µg/mL) and an MIC90 of 1.56 µM (≈ 0.716 µg/mL).
Consider `CCOC(=O)c1ccccc1S(=O)(=O)NC(=O)Nc1nc(Cl)cc(OC)n1` [CHLORIMURON ETHYL], for which the MIC50 in data set [4] was determined as 19.5 µM (≈ 8.09 µg/mL); in data set [3], 2 µM (≈ 0.83 µg/mL). Also, the Ki in data set [2] (read-out: Ki) was 7 nM. Moreover, the “diameter of the inhibition zone (DIZ)” value in data set [5] turned out to be 25 mm. For the same compound, the LD50 in data set [6] was > 4000 mg/kg; in data set [7] it was > 2000 mg/kg.
Regarding `COc1cc(I)nc(NC(=O)NS(=O)(=O)c2ccccc2C(=O)OCCO[Si](C)(C)C(C)(C)C)n1`, in data set [2] (read-out: Ki), the inhibition constant (Ki) came out at 13 nM. In addition, in data set [3], the MIC50 is > 25 µM and the MIC90 is > 25 µM.
With `COc1cc(Br)nc(NC(=O)NS(=O)(=O)c2ccccc2C(=O)OCCO)n1`, the inhibition constant (Ki) in data set [2] (read-out: Ki) was determined as 27 nM. In addition, in data set [3], the MIC50 was > 25 µM and the MIC90 was > 25 µM.
Regarding `COc1cc(Cl)nc(NC(=O)NS(=O)(=O)c2ccccc2C(=O)OCCO[Si](C)(C)C(C)(C)C)n1`, the inhibitory constant (Ki) result in data set [2] is given as “Not Active”. Further, in data set [3], the MIC50 is > 25 µM and the MIC90 was > 25 µM.
`COc1cc(I)nc(NC(=O)NS(=O)(=O)c2ccccc2C(=O)OCCBr)n1`: the inhibition constant (Ki) in data set [2] (read-out: Ki) amounted to 26 nM. Besides, in data set [3], the MIC50 is 12 µM (≈ 7.02 µg/mL) and the MIC90 was > 25 µM.
The like results for `COc1cc(Cl)nc(NC(=O)NS(=O)(=O)c2ccccc2C(=O)OCCBr)n1` were, in that order, 257 nM, > 25 µM and > 25 µM.
Turning to `COc1cc(Cl)nc(NC(=O)NS(=O)(=O)c2ccccc2C(=O)OCCCl)n1`, in data set [2] (read-out: Ki), the inhibition constant Ki amounted to 62 nM. For the same compound, in data set [3], the MIC50 was 15 µM (≈ 6.74 µg/mL) and the MIC90 was > 25 µM.
`CCOc1ccccc1OS(=O)(=O)NC(=O)Nc1nc(OC)cc(OC)n1` [ETHOXYSULFURON]: the figures for the MIC50 in data set [4] and in data set [3] were 13 µM (≈ 5.18 µg/mL) and 2 µM (≈ 0.797 µg/mL), respectively. Also, the inhibition constant Ki in data set [2] (read-out: Ki) is 20 nM. Besides, the “diameter of the inhibition zone (DIZ)” value in data set [5] is reported as 30 mm.
Take `COc1cc(Br)nc(NC(=O)NS(=O)(=O)c2ccccc2C(=O)OCCO[Si](C)(C)C(C)(C)C)n1`: the inhibition constant Ki in data set [2] (read-out: Ki) was found to be 49.8 nM. In data set [3], the MIC50 is > 25 µM and the MIC90 is > 25 µM.
